Assay outcomes from PubChem.
Hits are enriched below; roughly 1.5% of the tested compounds scored in any of these assays.
m-calpain inh = calpain II (pig) inhibition; purified calpain II, fluorogenic peptide substrate, 30 min; inhibition, % at 16 µM; 220,000 compounds, 0.37% hits; AID 1236;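 active = inhibition above about 50%, limit read from the data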
Hsp70 activator = Hsp70 transcriptional activation, primary screen. HeLa Hsp70 promoter luciferase reporter, luminescence; scaled: vehicle 0, proteasome-inhibitor control 100%. activation, % at 10 µM. 200,000 compounds, 0.04% hits;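 active = activation above the mean across all tested compounds plus 3 SD, cutoff set per campaign, cut at about 5.5% in these data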
MDM2 E3 inh = blocks human Mdm2 ubiquitin ligase activity; 210,000 compounds, 0.11% hits; signal enhancement, % at 5 µM; cell-based MDM2 ubiquitination luciferase reporter, 2 h; 0 = plate control, 100 = twice control, blank-subtracted;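 active = signal enhancement of 30% or more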;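 also: luminescence tracks abundance of the self-degrading MDM2-luciferase fusion protein; higher signal means inhibition of MDM2 E3 ligase activity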
Target sequence (Q00987 whole entry, looked up, the tested form may be a part): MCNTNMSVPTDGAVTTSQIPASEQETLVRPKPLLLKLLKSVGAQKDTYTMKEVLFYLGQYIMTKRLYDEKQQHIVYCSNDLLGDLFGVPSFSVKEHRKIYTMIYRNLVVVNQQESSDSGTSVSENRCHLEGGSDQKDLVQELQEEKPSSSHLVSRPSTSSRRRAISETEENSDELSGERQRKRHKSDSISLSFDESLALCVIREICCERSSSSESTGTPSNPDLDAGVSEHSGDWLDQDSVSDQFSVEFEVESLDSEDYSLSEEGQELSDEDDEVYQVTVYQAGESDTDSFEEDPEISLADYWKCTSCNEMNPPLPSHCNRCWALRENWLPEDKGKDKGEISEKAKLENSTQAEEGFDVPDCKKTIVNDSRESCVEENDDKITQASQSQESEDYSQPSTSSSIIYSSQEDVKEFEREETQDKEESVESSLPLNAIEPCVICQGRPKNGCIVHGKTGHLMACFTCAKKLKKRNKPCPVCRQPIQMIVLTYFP
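Test system: stable mammalian line carrying autodegrading MDM2–luciferase fusion reporter; quantity: 2000 cells in each well; times: 4 h cell settling then 2 h compound exposure, 37 °C; detection: luminescence with SteadyLite reagent, 15 min at room temperature; evaluation: percent signal gain over controls, blank-subtracted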
Pf gamet viab = P. falciparum stage V gametocyte viability inhibition. P. falciparum stage V gametocytes, ATP luminescence, 24 h. inhibition, % at 10.9 µM. 150,000 compounds, 0.065% hits;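 active = inhibition above the mean plus 3 SD of compounds within the control limits, set per campaign, cut at about 38% in these data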
Wee1 stabilizer = blocks degradation of human Wee1 kinase | P30291 | reporter increase, % at 5 µM | HeLa Luc-Wee1K328M stability, luciferase luminescence; 100% = proteasome inhibitor MG132 effect | 220,000 compounds, 1.2% hits;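 active = activation above the mean of all tested compounds plus 3 SD, set per screening run, cut at about 8.8% in these data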;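 also: cells exposed to compound for 20 h before luminescence read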
Wee1 stab conf = confirmation of human Wee1 degradation inhibitors. shares compounds with Wee1 stabilizer. activation, % at 5 µM. 1,100 compounds, 4% hits. AID 1410. HeLa Luc-Wee1K328M degradation, luminescence; vehicle 0%, proteasome-blocked wells 100%; in the data active = activation above about 8.9%
Hits are given with their value; i = inactive; nt = no result shown.

SMILES	m-calpain inh	Hsp70 activator	MDM2 E3 inh	Pf gamet viab	Wee1 stabilizer	Wee1 stab conf
CC(C)CCNC(=O)c1cc(-c2ccncc2)nc2ccc(S(=O)(=O)N3CCOCC3)cc12	i	i	i	i	11.1	i
CN(Cc1c(F)cccc1Cl)C(=O)C1CC(=O)N(CCc2ccccc2)C1 (stereo not given)	i	i	i	i	12.5	i
CN(C)S(=O)(=O)c1ccc(C(=O)NCC(=O)N/N=C/c2ccccc2Cl)cc1	i	i	i	i	i	nt
CCCOC(=O)CSc1nnc(-c2cc(OC)c(OC)c(OC)c2)o1	i	i	nt	nt	i	nt
CC(C)(C)C(=O)c1cnc(Nc2ccccc2Cl)s1	i	i	i	nt	16	i
O=C(Nc1ccc(O)cc1)/C(=C/c1ccco1)NC(=O)c1ccccc1	i	nt	nt	i	11.8	i
Cc1ccc(CN2CCN(Cc3cccn3-c3nccs3)CC2CCO)cc1 (stereo not given)	i	i	i	i	13	i
O=C(NCCc1ccccc1)c1cc(=O)[nH]c2ccccc12	i	i	i	i	11	i
Cc1ccc(C(C(=O)NCc2ccco2)N(C(=O)CNC(=O)c2cccs2)c2c(C)cc(C)cc2C)cc1 (stereo not given)	i	i	i	i	11.5	i
Cc1cccc(NC(=O)/C(C#N)=C\c2ccc(C(=O)O)cc2)c1	i	i	i	i	i	nt
CCN(CC)c1ccc(NC(=O)c2cnccn2)cc1S(=O)(=O)Nc1ccc(OC)cc1	i	i	i	i	11.5	i
CC1CC(C)CN(C(=S)SCc2nc(N)nc(Nc3ccccc3)n2)C1 (stereo not given)	i	nt	i	i	12	i
O=C(NCc1cccs1)C1CCC(CNS(=O)(=O)c2ccccc2)CC1 (stereo not given)	i	i	i	i	12.1	i
CCOc1ccccc1NC(=S)NCc1ccccc1	nt	nt	nt	i	nt	nt
Cc1cccc(C)c1-n1c(SCC(=O)Nc2ccc(C(=O)O)cc2)nnc1-c1cccc(S(=O)(=O)N(C)C)c1	i	i	i	i	11.7	i
Cc1ccc(Nc2c(-c3ccco3)nc3nc(C)cc(C)n23)cc1	i	i	i	nt	31.4	i
Cn1cnc2c(oc3ccccc32)c1=O	nt	nt	nt	i	nt	nt
COc1ccc(C(C)C)cc1S(=O)(=O)n1ccnc1C	i	i	i	i	12.8	i
Cc1ccccc1OCc1nc2ccccc2c(=O)n1/N=C/c1cn[nH]c1-c1ccccc1	i	i	i	nt	11	i
CNC(=O)c1ccc(NC(=O)Nc2ccccc2)cc1	nt	nt	nt	i	nt	nt
COc1ccc(NC(=O)CCN2CCN(S(=O)(=O)c3ccc(Cl)cc3)CC2)cc1	i	i	i	i	i	nt
Cc1csc(NC(=O)c2ccco2)c1C(=O)c1ccccc1	i	nt	i	i	12	i
Oc1cccc2ccc[n+](CC(O)Cn3c4ccccc4c4ccccc43)c12 (stereo not given)	i	i	i	i	17.8	i
CCN(CCC(=O)Nc1cc(OC)ccc1OC)Cc1ccccc1	nt	nt	nt	i	nt	nt
CC(NC(=O)CCCCCCN1C(=O)c2ccccc2C1=O)c1ccc2c(c1)CCCC2 (stereo not given)	i	i	i	i	i	nt
SMILES	m-calpain inh	Hsp70 activator	MDM2 E3 inh	Pf gamet viab	Wee1 stabilizer	Wee1 stab conf
S=C(NCc1ccco1)Nc1ccc(Oc2ccccc2)cc1	i	i	i	i	11	i
COCCNC(=O)c1ccc2c(=O)n(CCOC)c(=O)[nH]c2c1	i	i	i	nt	i	nt
CC(C)c1nnc(NC(=O)COc2ccccc2[N+](=O)[O-])s1	i	nt	i	i	22.5	i
COc1ccc([C@H]2CC(=O)C=C(c3ccc4cc[nH]c4c3)C2)cc1	nt	nt	nt	i	nt	nt
CC(C)(CNC(=O)c1cccc(F)c1)CNC(=O)c1cccc(F)c1	nt	nt	nt	i	nt	nt
CC(C)c1ccc(/C=N/NC(=O)c2cccc(Cl)c2)cc1	i	i	i	i	13.5	i
Cc1ccc(C(C(=O)NCc2ccco2)N(C(=O)CNC(=O)c2cccs2)c2c(C)cccc2C)cc1 (stereo not given)	i	i	i	i	i	nt
O=C(O)c1ccc2c(c1)C(=O)N(c1ccc([N+](=O)[O-])cn1)C2=O	nt	nt	nt	i	nt	nt
